Results taken from ChEMBL document CHEMBL4689842, “EUbOPEN Chemogenomics Library wave 1” (2021).

Test system: U2OS
Assay: Multiplex assay against U2OS
Format: toxicity, cell-based
Settings: human
Summary of the method: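 Values for tubulin, mitochondrial-mass and membrane-permeability phenotypes are per cents of cells with healthy nuclei. These cells were identified by CellPathfinder machine-learning gating of live cells that had been stained at seeding with Hoechst33342, BioTracker Green Microtubule Cytoskeleton Dye, MitoTracker Red and Annexin V Alexa Fluor 680 and imaged on a CQ1 microscope at 37°C and 5% CO2 after compound addition. The gating first set Hoechst high-intensity objects apart from normal cells, then split normal cells into healthy, pyknosed or fragmented nuclei, and pyknosed cells into mitotic or apoptotic.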

[1] = 12 h, 1 µM, compound concentration 1 uM, replicate 1
[2] = 12 h, 1 µM, compound concentration 1 uM, replicate 2
[3] = 12 h, 10 µM, compound concentration 10 uM, replicate 1
[4] = 12 h, 10 µM, compound concentration 10 uM, replicate 2
[5] = 24 h, 1 µM, compound concentration 1 uM, replicate 1
[6] = 24 h, 1 µM, compound concentration 1 uM, replicate 2
[7] = 24 h, 10 µM, compound concentration 10 uM, replicate 1
[8] = 24 h, 10 µM, compound concentration 10 uM, replicate 2
[9] = 48 h, 1 µM, compound concentration 1 uM, replicate 1
[10] = 48 h, 1 µM, compound concentration 1 uM, replicate 2
[11] = 48 h, 10 µM, compound concentration 10 uM, replicate 1
[12] = 48 h, 10 µM, compound concentration 10 uM, replicate 2

Cl.N#Cc1ccc2[nH]cc(CCCCN3CCN(c4ccc5oc(C(N)=O)cc5c4)CC3)c2c1 [VILAZODONE HYDROCHLORIDE]
Population Apoptotic (%) [1]: 42% | Population Fragmented Nuclei (%) [1]: 17% | Population Healthy Nuclei (%) [1]: 65% | Population Hoechst High Intensity Objects (%) [1]: 9% | Population Membrane Permeable-Phenotype (%) [1]: 4% | Population Mitochondria Different-Phenotype (%) [1]: 28% | Population Mitotic Cells (%) [1]: 57% | Population Normal (%) [1]: 90% | Population Pyknosed Nuclei (%) [1]: 17% | Population Tubulin-Different-Phenotype (%) [1]: 29% | Total Cell Count [1]: 129 | Population Apoptotic (%) [2]: 27% | Population Fragmented Nuclei (%) [2]: 14% | Population Healthy Nuclei (%) [2]: 70% | Population Hoechst High Intensity Objects (%) [2]: 2% | Population Membrane Permeable-Phenotype (%) [2]: 6% | Population Mitochondria Different-Phenotype (%) [2]: 30% | Population Mitotic Cells (%) [2]: 72% | Population Normal (%) [2]: 97% | Population Pyknosed Nuclei (%) [2]: 15% | Population Tubulin-Different-Phenotype (%) [2]: 18% | Total Cell Count [2]: 50 | Population Apoptotic (%) [3]: 39% | Population Fragmented Nuclei (%) [3]: 29% | Population Healthy Nuclei (%) [3]: 12% | Population Hoechst High Intensity Objects (%) [3]: 18% | Population Membrane Permeable-Phenotype (%) [3]: 42% | Population Mitochondria Different-Phenotype (%) [3]: 89% | Population Mitotic Cells (%) [3]: 60% | Population Normal (%) [3]: 81% | Population Pyknosed Nuclei (%) [3]: 58% | Population Tubulin-Different-Phenotype (%) [3]: 100% | Total Cell Count [3]: 120 | Population Apoptotic (%) [4]: 67% | Population Fragmented Nuclei (%) [4]: 20% | Population Healthy Nuclei (%) [4]: 14% | Population Hoechst High Intensity Objects (%) [4]: 10% | Population Membrane Permeable-Phenotype (%) [4]: 38% | Population Mitochondria Different-Phenotype (%) [4]: 46% | Population Mitotic Cells (%) [4]: 32% | Population Normal (%) [4]: 89% | Population Pyknosed Nuclei (%) [4]: 64% | Population Tubulin-Different-Phenotype (%) [4]: 92% | Total Cell Count [4]: 72 | Population Apoptotic (%) [5]: 56% | Population Fragmented Nuclei (%) [5]: 16% | Population Healthy Nuclei (%) [5]: 71% | Population Hoechst High Intensity Objects (%) [5]: 7% | Population Membrane Permeable-Phenotype (%) [5]: 2% | Population Mitochondria Different-Phenotype (%) [5]: 26% | Population Mitotic Cells (%) [5]: 43% | Population Normal (%) [5]: 92% | Population Pyknosed Nuclei (%) [5]: 12% | Population Tubulin-Different-Phenotype (%) [5]: 21% | Total Cell Count [5]: 120 | Population Apoptotic (%) [6]: 60% | Population Fragmented Nuclei (%) [6]: 15% | Population Healthy Nuclei (%) [6]: 78% | Population Hoechst High Intensity Objects (%) [6]: 1% | Population Membrane Permeable-Phenotype (%) [6]: 3% | Population Mitochondria Different-Phenotype (%) [6]: 19% | Population Mitotic Cells (%) [6]: 40% | Population Normal (%) [6]: 98% | Population Pyknosed Nuclei (%) [6]: 6% | Population Tubulin-Different-Phenotype (%) [6]: 18% | Total Cell Count [6]: 54 | Population Apoptotic (%) [7]: 61% | Population Fragmented Nuclei (%) [7]: 26% | Population Membrane Permeable-Phenotype (%) [7]: 53% | Population Mitochondria Different-Phenotype (%) [7]: 86% | Population Mitotic Cells (%) [7]: 38% | Population Pyknosed Nuclei (%) [7]: 64% | Population Tubulin-Different-Phenotype (%) [7]: 93% | Total Cell Count [7]: 135 | Population Apoptotic (%) [8]: 75% | Population Fragmented Nuclei (%) [8]: 31% | Population Healthy Nuclei (%) [8]: 9% | Population Hoechst High Intensity Objects (%) [8]: 18% | Population Membrane Permeable-Phenotype (%) [8]: 30% | Population Mitochondria Different-Phenotype (%) [8]: 90% | Population Mitotic Cells (%) [8]: 24% | Population Normal (%) [8]: 81% | Population Pyknosed Nuclei (%) [8]: 59% | Population Tubulin-Different-Phenotype (%) [8]: 90% | Total Cell Count [8]: 79 | Population Apoptotic (%) [9]: 38% | Population Fragmented Nuclei (%) [9]: 10% | Population Healthy Nuclei (%) [9]: 76% | Population Hoechst High Intensity Objects (%) [9]: 6% | Population Membrane Permeable-Phenotype (%) [9]: 8% | Population Mitochondria Different-Phenotype (%) [9]: 10% | Population Mitotic Cells (%) [9]: 61% | Population Normal (%) [9]: 93% | Population Pyknosed Nuclei (%) [9]: 12% | Population Tubulin-Different-Phenotype (%) [9]: 16% | Total Cell Count [9]: 121 | Population Apoptotic (%) [10]: 40% | Population Fragmented Nuclei (%) [10]: 12% | Population Healthy Nuclei (%) [10]: 82% | Population Hoechst High Intensity Objects (%) [10]: 2% | Population Membrane Permeable-Phenotype (%) [10]: 9% | Population Mitochondria Different-Phenotype (%) [10]: 9% | Population Mitotic Cells (%) [10]: 60% | Population Normal (%) [10]: 97% | Population Pyknosed Nuclei (%) [10]: 4% | Population Tubulin-Different-Phenotype (%) [10]: 11% | Total Cell Count [10]: 49 | Population Apoptotic (%) [11]: 91% | Population Fragmented Nuclei (%) [11]: 35% | Population Healthy Nuclei (%) [11]: 7% | Population Hoechst High Intensity Objects (%) [11]: 21% | Population Membrane Permeable-Phenotype (%) [11]: 87% | Population Mitochondria Different-Phenotype (%) [11]: 100% | Population Mitotic Cells (%) [11]: 8% | Population Normal (%) [11]: 78% | Population Pyknosed Nuclei (%) [11]: 56% | Population Tubulin-Different-Phenotype (%) [11]: 100% | Total Cell Count [11]: 174 | Population Apoptotic (%) [12]: 89% | Population Fragmented Nuclei (%) [12]: 25% | Population Healthy Nuclei (%) [12]: 5% | Population Hoechst High Intensity Objects (%) [12]: 25% | Population Membrane Permeable-Phenotype (%) [12]: 75% | Population Mitotic Cells (%) [12]: 10% | Population Normal (%) [12]: 74% | Population Pyknosed Nuclei (%) [12]: 68% | Total Cell Count [12]: 120
